# Measurements from ChEMBL document CHEMBL4020840, “Synthesis and Biological Evaluation of Selenium-Containing 4-Anilinoquinazoline Derivatives as Novel Antimitotic Agents” (J Med Chem, 2018).
# Active and inactive are the calls of the source. The rule behind the calls is not given here.
# Legend:
# MCF7 = assay: Induction of morphological changes in human MCF7 cells at 2 to 8 nM after 48 hrs by confocal microscopic method; type: functional, cell-based
# Outline: (§1)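 Human cancer cells were treated at the indicated concentrations, or 0.01% DMSO vehicle, for 48 h. Cells were then fixed and their morphology was examined by microscopy with a 20× objective.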
# HeLa [1] = assay: Induction of morphological changes in human HeLa cells at 2 to 8 nM after 48 hrs by confocal microscopic method; type: functional, cell-based; outline: as §1
# MGC-803 = assay: Induction of morphological changes in human MGC803 cells at 2 to 8 nM after 48 hrs by confocal microscopic method; type: functional, cell-based; outline: as §1
# A549 [2] = assay: Induction of ROS generation in human A549 cells at 2 to 8 nM after 12 hrs by DCFH-DA staining based fluorescence microscopic method; type: functional, cell-based
# Outline: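 A549 plated at 3 × 10⁵ cells/well and grown 24 h, then exposed to compound (2, 4, 8 nM) for 12 h. Loaded with DCFH-DA in fresh medium at 37 °C for 30 min and washed three times with PBS. DCF fluorescence read at excitation 488 and emission 525 nm. Images taken after Hoechst 33342 nuclear staining.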
# Sus scrofa = species: Sus scrofa; assay: Inhibition of porcine brain tubulin polymerization measured every 60 secs for 90 mins by DAPI staining based fluorescence assay
# Outline: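 Purified tubulin was tested in a kit assay. Final buffer: 80 mM PIPES sesquisodium (pH 6.9), 2.0 mM MgCl₂, 0.5 mM EGTA, 1 mM GTP, 10.2% glycerol. Compound (0.1–10 μM) was prewarmed at 37 °C for 1 min before tubulin was added. DAPI reporter fluorescence (ex 340 / em 410 nm) was read every 60 s for 90 min. Area under the curve gave percent inhibition versus control and the IC50.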
# A549 [3] = assay: Disruption of microtubule network in human A549 cells at 2 nM after 12 hrs by Hoechst 33342 staining based laser scanning confocal microscopic method; type: cell-based
# Outline: (§2)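 A549 and HeLa cells at 3 × 10⁵ per confocal dish, grown 24 h, then exposed to compound (2, 4 or 8 nM) or 0.01% DMSO for 12 h. Fixed in 4% paraformaldehyde at 37 °C for 15 min, permeabilised with 0.5% Triton X-100, blocked with 10% goat serum. Stained with mouse anti-tubulin at 4 °C overnight, then Alexa-Fluor 488 secondary; Hoechst 33342 nuclear stain; confocal imaging.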
# A549 [4] = assay: Disruption of microtubule network in human A549 cells at 4 to 8 nM after 12 hrs by Hoechst 33342 staining based laser scanning confocal microscopic method; type: cell-based; outline: as §2
# HeLa [5] = assay: Disruption of microtubule network in human HeLa cells at 2 nM after 12 hrs by Hoechst 33342 staining based laser scanning confocal microscopic method; type: cell-based; outline: as §2
# HeLa [6] = assay: Disruption of microtubule network in human HeLa cells at 4 to 8 nM after 12 hrs by Hoechst 33342 staining based laser scanning confocal microscopic method; type: cell-based; outline: as §2
# A549 [7] = assay: Cell cycle arrest in human A549 cells assessed as accumulation at G2/M phase up to 24 hrs by propidium iodide staining based flow cytometry; type: functional
# Outline: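 A549 seeded in six-well plates at 3 × 10⁵ cells/well and treated for 12 or 24 h; vehicle 0.01% DMSO. Cells fixed overnight in ice-cold 70% ethanol, treated with RNase A at 37 °C for 30 min, then stained with PI at 4 °C for 30 min. About 10 000 events acquired by flow cytometry at 488 nm; three experiments.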
# A549 [8] = assay: Induction of apoptosis in human A549 cells assessed as upregulation of Bax level at 2 to 4 nM after 24 to 48 hrs by Western blot method; type: functional, cell-based
# Outline: (§3)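 A549 seeded in 60 mm dishes at 5 × 10⁵ cells and treated for 24 or 48 h. Lysed in RIPA buffer on ice for 30 min and spun at 12 500g. Protein measured by BCA; 40 μg run on 8−12% SDS−PAGE and moved to nitrocellulose. Blocked in 5% milk, primary antibodies at 4 °C overnight, HRP secondary 2 h, ECL detection.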
# A549 [9] = assay: Induction of apoptosis in human A549 cells assessed as upregulation of Bad level at 2 to 4 nM after 24 to 48 hrs by Western blot method; type: functional, cell-based; outline: as §3
# A549 [10] = assay: Induction of apoptosis in human A549 cells assessed as downregulation of Bcl2 level at 2 to 4 nM after 24 to 48 hrs by Western blot method; type: functional, cell-based; outline: as §3
# A549 [11] = assay: Induction of mitochondrial membrane disruption in human A549 cells at 2 to 8 nM after 48 hrs by JC1/Hoechst 33342 staining based flow cytometry; type: functional, cell-based
# A549 [12] = assay: Antimigratory activity against human A549 cells assessed as suppression of wound healing at 4 nM after 24 hrs by phase contrast microscopic method; type: functional, cell-based
# Outline: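 Scratch wound assay: A549 plated at 5 × 10⁴ cells/dish and grown 24 h before scraping with a 10 μL tip. Medium then swapped to serum-free DMEM containing compound (4 nM) for 24 h. After a PBS wash, wound images taken at 0 and 24 h; at least three independent experiments.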
smiles,measurement,setting,value
C[Se]c1ccc(N(C)c2nc(C)nc3ccccc23)cc1,Activity,MCF7,Active
same,Activity,HeLa [1],Active
same,Activity,MGC-803,Active
same,Activity,A549 [2],Active
same,inhibition,Sus scrofa,Dose-dependent effect
same,Activity,A549 [3],inactive
same,Activity,A549 [4],Active
same,Activity,HeLa [5],inactive
same,Activity,HeLa [6],Active
same,Activity,A549 [7],Dose-dependent effect
same,Activity,A549 [8],Active
same,Activity,A549 [9],Active
same,Activity,A549 [10],Active
same,Activity,A549 [11],Active
same,Activity,A549 [12],Active
